Tests used:
[1] = Antimigratory activity against human EC17 cells assessed as inhibition of migration after 24 hrs by chemotaxis cell chamber assay; format: functional, cell-based; details: EC17, 24 h
Summary of the method: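 Chemotaxis chamber: EC17 cells in upper chamber with graded compound concentrations; lower chamber holds EC17-conditioned medium (from 24 h cultures in RPMI1640 + 1% FBS) as chemoattractant. After 24 h, cells migrated through the filter to its lower side are counted. Counts are mean SD of five fields. IC50 is derived from these counts.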

[2] = target: Protein farnesyltransferase (Homo sapiens, UniProt P49354+P49356); assay: Inhibition of protein farnesyltransferase from human EC17 cells using [3H]FPP and […]-H-Ras; format: cell-based
Summary of the method: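 FTase is partially purified from EC17 cells. It is incubated with [3H]-farnesylpyrophosphate plus recombinant GST-H-Ras as substrates, with or without test compound. Compounds are tested up to 100 µM.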

[3] = Cytotoxicity against human EC17 cells assessed as cell viability by trypan blue dye; format: cell-based
Summary of the method: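 EC17 cells are tested for viability by trypan blue dye exclusion. The 50% inhibitory concentration for viability is estimated from this assay.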

Cc1cc(O)c(CC(O)C(C)CC[C@H]2[C@@H](C)CCCC2(C)C)c(O)c1C=O (relative stereo)
IC50 [1]: 2.12 µM
IC50 [2]: > 100 µM
IC50 [3]: 16 µM

C=C(CC[C@H]1[C@@H](C)CCCC1(C)C)C(O)Cc1c(O)cc(C)cc1O (relative stereo)
IC50 [1]: 2.17 µM
IC50 [2]: > 100 µM
IC50 [3]: 17 µM

C=C(CCC12CC3CC(CC(C3)C1)C2)C(O)Cc1c(O)cc(C)c(C=O)c1O (centres undefined)
IC50 [1]: 6.52 µM
IC50 [2]: > 100 µM
IC50 [3]: 55 µM

C=C(CC[C@@]1(C)[C@H](C)CCC(=O)[C@@H]1C)C(O)Cc1c(O)cc(C)cc1O (some centres undefined)
IC50 [1]: 21.4 µM
IC50 [2]: > 100 µM
IC50 [3]: > 28 µM

C=C(CCC1CCCCC1)C(O)Cc1c(O)cc(C)c(C=O)c1O (centres undefined)
IC50 [1]: 8.43 µM
IC50 [2]: > 100 µM
IC50 [3]: 87 µM

C=C(CC[C@H]1[C@@H](C)CCCC1(C)C)C(=O)Cc1c(O)cc(C)c(C=O)c1O (relative stereo)
IC50 [1]: 4.41 µM
IC50 [2]: > 100 µM
IC50 [3]: 18 µM

C=C(CC[C@H]1[C@@H](C)CCCC1(C)C)C(O)Cc1c(O)cc(C)c(C=O)c1O (relative stereo)
IC50 [1]: 1.98 µM
IC50 [2]: 14.7 µM
IC50 [3]: 46 µM

C=C(C)C(O)Cc1c(O)cc(C)c(C=O)c1O (centres undefined)
IC50 [1]: 30 µM
IC50 [2]: > 100 µM
IC50 [3]: > 130 µM

C=C(CC[C@@]1(C)[C@H](C)CCC(=O)[C@@H]1C)[C@H](O)Cc1c(O)cc(C)c(C=O)c1O [MOVERASTIN A]
IC50 [1]: 7.22 µM
IC50 [2]: > 100 µM
IC50 [3]: > 77 µM

Cc1cc(O)c2c(c1C=O)OCC(CC[C@H]1[C@@H](C)CCCC1(C)C)=CC2 (relative stereo)
IC50 [1]: 2 µM
IC50 [2]: > 100 µM
IC50 [3]: 18 µM

C=C(CC[C@H]1[C@@H](C)CCCC1(C)C)C(O)Cc1c(OC)cc(C)c(C=O)c1O (relative stereo)
IC50 [1]: 4.57 µM
IC50 [2]: > 100 µM
IC50 [3]: 18 µM

C=C(CCc1c(C)cccc1C)C(O)Cc1c(O)cc(C)c(C=O)c1O (centres undefined)
IC50 [1]: 10.6 µM
IC50 [2]: > 100 µM
IC50 [3]: 45 µM

C=C(CC/C=C(\C)CCC=C(C)C)C(O)Cc1c(O)cc(C)c(C=O)c1O (centres undefined)
IC50 [1]: 7.53 µM
IC50 [2]: > 100 µM
IC50 [3]: > 80 µM
